Laboratory results: ChEMBL document CHEMBL1687899, “Structure-activity relationships in nucleotide oligomerization domain 1 (Nod1) agonistic γ-glutamyldiaminopimelic acid derivatives” (J Med Chem, 2011)
The source made the active and inactive calls. No cut-off for these calls is given here.

What was measured:
[1] = target: T1, Nucleotide-binding oligomerization domain-containing protein 1 (Homo sapiens, UniProt Q9Y239); assay: Agonist activity at human NOD-1 expressed in human HEK293 cells assessed as NF-kappaB induction by spectrophotometric analysis; format: functional, cell-based
T1 sequence (Q9Y239 whole entry): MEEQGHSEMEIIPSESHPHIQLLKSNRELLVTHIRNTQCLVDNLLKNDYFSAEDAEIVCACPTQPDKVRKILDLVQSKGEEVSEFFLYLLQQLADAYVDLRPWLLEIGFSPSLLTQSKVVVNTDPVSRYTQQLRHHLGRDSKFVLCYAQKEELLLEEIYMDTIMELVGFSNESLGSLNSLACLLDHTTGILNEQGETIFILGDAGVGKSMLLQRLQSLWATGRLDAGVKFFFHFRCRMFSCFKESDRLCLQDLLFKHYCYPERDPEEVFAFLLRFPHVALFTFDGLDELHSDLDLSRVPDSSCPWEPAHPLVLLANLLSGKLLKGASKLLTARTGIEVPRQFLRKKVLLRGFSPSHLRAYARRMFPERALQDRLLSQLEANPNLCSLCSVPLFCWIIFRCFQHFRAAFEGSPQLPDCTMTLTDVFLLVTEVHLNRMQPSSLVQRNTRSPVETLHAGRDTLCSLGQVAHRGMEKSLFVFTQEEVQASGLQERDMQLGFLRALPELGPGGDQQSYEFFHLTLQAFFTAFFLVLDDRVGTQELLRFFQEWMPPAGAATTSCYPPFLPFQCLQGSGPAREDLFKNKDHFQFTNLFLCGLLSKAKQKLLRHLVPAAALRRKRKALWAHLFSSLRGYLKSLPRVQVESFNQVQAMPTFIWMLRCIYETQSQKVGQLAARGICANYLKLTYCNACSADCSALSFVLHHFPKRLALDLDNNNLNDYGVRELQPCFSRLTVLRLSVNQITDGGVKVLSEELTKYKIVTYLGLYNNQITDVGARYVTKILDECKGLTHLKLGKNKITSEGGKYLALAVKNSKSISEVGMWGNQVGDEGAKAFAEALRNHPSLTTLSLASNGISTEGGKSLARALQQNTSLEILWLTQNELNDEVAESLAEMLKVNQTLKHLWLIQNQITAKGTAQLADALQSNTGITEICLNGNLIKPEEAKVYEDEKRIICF
Method in brief: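 HEK-Blue cells (HEK293 stably transfected with human Nod1 and an NF-κB/AP-1-inducible secreted alkaline phosphatase reporter) were kept in selection medium with zeocin and normocin. Cells at ~10^5 cells/mL were grown to confluency and then given graded compound concentrations. Supernatant sAP was read spectrophotometrically at 620 nm with an alkaline phosphatase-specific chromogen.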

[2] = target: Triggering receptor expressed on myeloid cells 1 (Homo sapiens) (UniProt Q9NP99); assay: Induction of TREM-1-mediated activation of IL-6 signaling pathway in human PBMC at 20 ug/ml
Method in brief: (§1)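 PBMCs were isolated from fresh heparin-anticoagulated human blood and stimulated with compound at 20 μg/mL for 2 h. Total RNA was extracted from treated and negative-control PBMC samples for transcriptomal profiling.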

[3] = target: Triggering receptor expressed on myeloid cells 1 (Homo sapiens) (UniProt Q9NP99); assay: Induction of TREM-1-mediated activation of IL12 signalling and production in human PBMC at 20 ug/ml; method in brief: as §1
[4] = system: PBMC; assay: Upregulation of interleukin 1RN in human PBMC at 20 ug/ml after 2 hrs; format: functional; method in brief: as §1
[5] = target: Triggering receptor expressed on myeloid cells 1 (Homo sapiens) (UniProt Q9NP99); assay: Induction of TREM-1-mediated dendritic cell maturation in human PBMC at 20 ug/ml; method in brief: as §1
[6] = system: PBMC; assay: Upregulation of interleukin 8 in human PBMC at 20 ug/ml after 2 hrs; format: functional; method in brief: as §1
[7] = system: PBMC; assay: Upregulation of interleukin 1F5 in human PBMC at 20 ug/ml after 2 hrs; format: functional; method in brief: as §1
[8] = system: PBMC; assay: Upregulation of interleukin 10 in human PBMC at 20 ug/ml after 2 hrs; format: functional; method in brief: as §1
[9] = system: PBMC; assay: Upregulation of interleukin 24 in human PBMC at 20 ug/ml after 2 hrs; format: functional; method in brief: as §1
[10] = system: PBMC; assay: Downregulation of interleukin 1RAP in human PBMC at 20 ug/ml after 2 hrs; format: functional; method in brief: as §1
[11] = target: Triggering receptor expressed on myeloid cells 1 (Homo sapiens) (UniProt Q9NP99); assay: Induction of TREM-1-mediated activation of IRF by cytosolic pattern recognition receptors in human PBMC at 20 ug/ml; method in brief: as §1
[12] = system: PBMC; assay: Upregulation of interleukin 22 in human PBMC at 20 ug/ml after 2 hrs; format: functional; method in brief: as §1
[13] = target: Triggering receptor expressed on myeloid cells 1 (Homo sapiens) (UniProt Q9NP99); assay: Induction of TREM-1-mediated activation of NF-kappaB signalling pathway in human PBMC at 20 ug/ml; method in brief: as §1
[14] = system: PBMC; assay: Upregulation of interleukin 17RD in human PBMC at 20 ug/ml after 2 hrs; format: functional; method in brief: as §1
[15] = system: PBMC; assay: Upregulation of interleukin 6 in human PBMC at 20 ug/ml after 2 hrs; format: functional; method in brief: as §1
[16] = target: Triggering receptor expressed on myeloid cells 1 (Homo sapiens) (UniProt Q9NP99); assay: Induction of TREM-1-mediated activation of p38 MAPK signalling pathway in human PBMC at 20 ug/ml; method in brief: as §1
[17] = target: Triggering receptor expressed on myeloid cells 1 (Homo sapiens) (UniProt Q9NP99); assay: Induction of TREM-1-mediated activation of IL-9 signalling pathway in human PBMC at 20 ug/ml; method in brief: as §1
[18] = system: PBMC; assay: Upregulation of interleukin 2RA in human PBMC at 20 ug/ml after 2 hrs; format: functional; method in brief: as §1
[19] = target: Triggering receptor expressed on myeloid cells 1 (Homo sapiens) (UniProt Q9NP99); assay: Induction of TREM-1-mediated T-helper cell differentiation in human PBMC at 20 ug/ml; format: cell-based; method in brief: as §1
[20] = Upregulation of p38 MAPK expression in human […] by flow cytometry; format: functional, cell-based
Method in brief: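 Fresh heparinized human whole blood was incubated with graded compound concentrations diluted in saline for 15 min at 37°C. Erythrocytes were lysed and leukocytes fixed in one step, then permeabilized in ice-cold methanol for 30 min. Cells were stained 60 min with PE anti-phospho-p38MAPK (pT180/pY182) or a PE IgG1 κ isotype control. Flow cytometry acquired 20,000 gated events.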

[21] = system: PBMC; assay: Upregulation of interleukin 1B in human PBMC at 20 ug/ml after 2 hrs; format: functional; method in brief: as §1
[22] = system: PBMC; assay: Upregulation of interleukin 12B in human PBMC at 20 ug/ml after 2 hrs; format: functional; method in brief: as §1
[23] = system: PBMC; assay: Upregulation of interleukin 1alpha in human PBMC at 20 ug/ml after 2 hrs; format: functional; method in brief: as §1
[24] = target: Triggering receptor expressed on myeloid cells 1 (Homo sapiens) (UniProt Q9NP99); assay: Induction of TREM-1-mediated LXR/RXR activation in human PBMC at 20 ug/ml; method in brief: as §1
[25] = system: PBMC; assay: Upregulation of interleukin 18 in human PBMC at 20 ug/ml after 2 hrs; format: functional; method in brief: as §1
[26] = target: Triggering receptor expressed on myeloid cells 1 (Homo sapiens) (UniProt Q9NP99); assay: Induction of TREM-1-mediated activation of TNFR2 signalling pathway in human PBMC at 20 ug/ml; method in brief: as §1
[27] = system: PBMC; assay: Upregulation of interleukin 20 in human PBMC at 20 ug/ml after 2 hrs; format: functional; method in brief: as §1
[28] = system: PBMC; assay: Downregulation of interleukin 1RAPL1 in human PBMC at 20 ug/ml after 2 hrs; format: functional; method in brief: as §1
[29] = system: PBMC; assay: Upregulation of interleukin 17A in human PBMC at 20 ug/ml after 2 hrs; format: functional; method in brief: as §1
[30] = target: Triggering receptor expressed on myeloid cells 1 (Homo sapiens) (UniProt Q9NP99); assay: Induction of TREM-1-mediated activation of IL-10 signalling pathway in human PBMC at 20 ug/ml; method in brief: as §1
[31] = system: PBMC; assay: Downregulation of interleukin 8RB in human PBMC at 20 ug/ml after 2 hrs; format: functional; method in brief: as §1
[32] = system: PBMC; assay: Upregulation of interleukin 3 in human PBMC at 20 ug/ml after 2 hrs; format: functional; method in brief: as §1
[33] = target: Triggering receptor expressed on myeloid cells 1 (Homo sapiens) (UniProt Q9NP99); assay: Induction of TREM-1-mediated activation of communication between innate and adaptive immune cells in human PBMC at 20 ug/ml; format: cell-based; method in brief: as §1
[34] = Upregulation of CD11b expression in human […] by flow cytometry; format: functional, cell-based
Method in brief: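 Fresh anticoagulated human whole blood was incubated with graded compound dilutions for 1 h at 37°C, with saline negative controls. Samples were chilled 15 min, then stained with anti-CD11b/Mac-1 on ice for 30 min so only surface CD11b was labelled. Erythrocytes were lysed and leukocytes fixed, then washed. Flow cytometry in single-color PE mode acquired 20,000 gated events.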

[35] = system: PBMC; assay: Upregulation of interleukin 1F10 in human PBMC at 20 ug/ml after 2 hrs; format: functional; method in brief: as §1
[36] = system: PBMC; assay: Upregulation of interleukin 19 in human PBMC at 20 ug/ml after 2 hrs; format: functional; method in brief: as §1
[37] = system: PBMC; assay: Downregulation of interleukin 22RA1 in human PBMC at 20 ug/ml after 2 hrs; format: functional; method in brief: as §1
[38] = system: PBMC; assay: Upregulation of interleukin 1F9 in human PBMC at 20 ug/ml after 2 hrs; format: functional; method in brief: as §1
[39] = system: PBMC; assay: Downregulation of interleukin 31RA in human PBMC at 20 ug/ml after 2 hrs; format: functional; method in brief: as §1
[40] = target: Triggering receptor expressed on myeloid cells 1 (Homo sapiens) (UniProt Q9NP99); assay: Induction of TREM-1-mediated activation of PPAR signalling pathway in human PBMC at 20 ug/ml; method in brief: as §1

Triggering receptor expressed on myeloid cells 1 (Homo sapiens), sequence (Q9NP99 whole entry, looked up): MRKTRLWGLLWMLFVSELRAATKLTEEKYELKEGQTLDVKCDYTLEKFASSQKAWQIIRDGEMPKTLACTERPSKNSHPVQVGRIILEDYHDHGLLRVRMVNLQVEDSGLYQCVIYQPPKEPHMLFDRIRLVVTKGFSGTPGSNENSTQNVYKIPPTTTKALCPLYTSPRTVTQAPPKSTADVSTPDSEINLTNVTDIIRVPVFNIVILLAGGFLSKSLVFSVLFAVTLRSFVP

CCCCCCCCCCCC(=O)NCCCC(=O)NC(CCCC(N)C(=O)O)C(=O)O (configuration not stated)
EC50 [1]: 504 pM

CCCCCCCCCCCC(=O)N[C@H](CCC(=O)NC(CCCCC(=O)O)C(=O)O)C(=O)O (some centres not stated)
EC50 [1]: > 100000 pM

CCCCCCCCCCCCN(CCCCCCCCCCCC)[C@H](CCC(=O)NC(CCCC(N)C(=O)O)C(=O)O)C(=O)O (some centres not stated)
Activity [2]: Active
Activity [3]: Active
fold change (FC) [4]: 4.94
Activity [5]: Active
fold change (FC) [6]: 2.29
fold change (FC) [7]: 3.15
fold change (FC) [8]: 3.62
EC50 [1]: 1.5 pM
fold change (FC) [9]: 3.41
fold change (FC) [10]: 2.02
Activity [11]: Active
fold change (FC) [12]: 3.87
Activity [13]: Active
fold change (FC) [14]: 3.17
fold change (FC) [15]: 29.54
Activity [16]: Active
Activity [17]: Active
fold change (FC) [18]: 3.57
Activity [19]: Active
Activity [20]: Dose-dependent effect
fold change (FC) [21]: 4.14
fold change (FC) [22]: 6.13
fold change (FC) [23]: 14.34
Activity [24]: Active
fold change (FC) [25]: 2.03
Activity [26]: Active
fold change (FC) [27]: 4
fold change (FC) [28]: 2.06
fold change (FC) [29]: 10.56
Activity [30]: Active
fold change (FC) [31]: 2.75
fold change (FC) [32]: 5.99
Activity [33]: Active
Activity [34]: Dose-dependent effect
fold change (FC) [35]: 2.05
fold change (FC) [36]: 30.39
fold change (FC) [37]: 3.69
fold change (FC) [38]: 11.1
fold change (FC) [39]: 4.05
Activity [40]: Active

CCCCCCCCCCCC(=O)N[C@H](CCC(=O)N[C@@H](CCCCN)C(=O)O)C(=O)O
EC50 [1]: 570 pM

CCCCCCCCCCCNC(=O)[C@H](N)CCC(=O)NC(CCCC(N)C(=O)O)C(=O)O (some centres not stated)
EC50 [1]: 826 pM

CCCCCCCCCCCOC(=O)[C@H](N)CCC(=O)NC(CCCC(N)C(=O)O)C(=O)O (some centres not stated)
EC50 [1]: 66 pM

CCCCCCCCCCCOC(=O)[C@@H](CCC(=O)NC(CCCC(N)C(=O)O)C(=O)O)NC(=N)N (some centres not stated)
EC50 [1]: 238 pM

CCCCCCCCCCCC(=O)N[C@H](CCC(=O)NC(CCCC1NC(N)=NC1=O)C(=O)O)C(=O)O (some centres not stated)
EC50 [1]: 1310 pM

CCCCCCCCCCCSC(=O)[C@H](N)CCC(=O)NC(CCCC(N)C(=O)OCC)C(=O)OCC (some centres not stated)
EC50 [1]: 181 pM

CCCCCCCCCCCC(=O)N[C@H](CCC(=O)NC(CCCC(N)C(=O)OCC)C(=O)OCC)C(=O)O (some centres not stated)
EC50 [1]: 145 pM

CCCCCCCCCCCC(=O)N[C@H](CCC(=O)NCCCCCN)C(=O)O
EC50 [1]: > 100000 pM

CCCCCCCCCCCC(=O)N[C@H](CCC(=O)NC1CCCCNC1=O)C(=O)O (some centres not stated)
EC50 [1]: 1730 pM

CCCCCCCCCCCC(=O)NC(CCCC(NC(=O)CC[C@@H](N)C(=O)O)C(=O)O)C(=O)O (some centres not stated)
EC50 [1]: 550 pM
